Measurements from different studies.
Compare with care: the assays were run in different laboratories.
Read-out: metabolic stability

With `CN1CCCCC1Cn1cc(C(=O)c2cc([N+](=O)[O-])ccc2I)c2ccccc21` (racemic) the half-life was 10.6 min (mouse, liver microsomes).
`N=c1c2c(-c3ccccc3)c(-c3ccccc3)n(Cc3ccccc3)c2ncn1[C@H]1CC[C@H](O)CC1` has a half-life of greater than 120 min (mouse, liver S9; 1 µM).
`C=C1NC(=O)[C@H](C)N(O)C(=O)[C@H]([C@@H](O)C(N)=O)N(C)C(=O)[C@H](C)OC(=O)[C@@H]2C[C@H](C)CN2C1=O` has a half-life of greater than 120 min (mouse, liver microsomes).
The half-life of `O=C(c1cc(-n2sc3ncccc3c2=O)ccc1Cl)N1CCOCC1` is reported as greater than 120 min (mouse, liver microsomes).
The half-life of `C[C@H](Cn1cnc2c(N)ncnc21)OCP(=O)(O)OCCCOCCCCCCCCCCCCCCCC(F)(F)F.N` is reported as greater than 120 min (CD-1 mouse, liver microsomes; 3 µM, pH 7.4).
The half-life of `Nc1ncnc2c1c(Oc1cc(Cl)ccn1)nn2C1CCC(F)(F)CC1` is reported as roughly 25 min (mouse, liver microsomes; 1 µM).
For `O=C(c1ccc(-n2sc3ncccc3c2=O)cc1)N1CCOCC1`, the half-life was greater than 120 min (mouse, liver microsomes).
With `CCCCCCCCCCCCCCCCOCCCOP(=O)(O)CO[C@H](C)Cn1cnc2c(N)ncnc21.N` the half-life was greater than 120 min (CD-1 mouse, liver microsomes; 3 µM, pH 7.4).
For `Cc1cnc(Nc2ccc(C(=O)NC3CCN(C(=O)COCCOCCOCC(=O)N4CCC(NC(=O)c5ccc(Nc6ncc(C)c(Nc7ccc(Cl)c(NS(=O)(=O)C(C)(C)C)c7)n6)cc5F)CC4)CC3)c(F)c2)nc1Nc1ccc(Cl)c(NS(=O)(=O)C(C)(C)C)c1`, the half-life was 33 min (mouse, liver microsomes).
The half-life of `Cc1cc(C)nc(Nc2ncc(C(=O)NCCc3c(C)[nH]c4ccccc34)cn2)c1` is reported as 39 min (CD-1 mouse, hepatocytes; 1 µM).
The half-life of `Cc1nc2c(=O)n(C)c(=O)nc-2n(C)n1` is reported as greater than 186 min (mouse, liver microsomes).
`C[C@]12CC[C@H]3[C@@H](CCC4=CC(=O)CC[C@@]43C)[C@@H]1CC[C@@H]2O` gave a half-life of 2.1 min (mouse, liver microsomes; 1 µM).
With `Nc1ncnc2c1c(Oc1cc(C(F)(F)F)ccn1)nn2C1CCC(F)(F)CC1` the half-life was roughly 25 min (mouse, liver microsomes; 1 µM).
